# System: MS2 coat protein
# Test: apparent Kd, MS2 coat protein; higher = weaker binding; RNA-MaP array; FMN 200 µM where present
# How it was run: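 Green signal from SNAP-549-labelled MS2 coat protein was normalised to red-channel RNA signal and to the median Fmax of control clusters. The protein was titrated from 0.7 or 1.5 nM, doubling to 3 µM, without and then with constant ligand, over designs transcribed by stalled E. coli RNA polymerase on Illumina sequencing-chip clusters, in 100 mM Tris-HCl pH 7.5, 80 mM KCl, 4 mM MgCl2, BSA, DTT, yeast tRNA and Tween-20. The apparent Kd is the median of filtered per-cluster binding-curve fits.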
# [1] = designed as: ON switch for flavin mononucleotide, no ligand
# [2] = ligand present: flavin mononucleotide, designed as: ON switch for flavin mononucleotide
# [3] = designed as: OFF switch for flavin mononucleotide, no ligand
# [4] = ligand present: flavin mononucleotide, designed as: OFF switch for flavin mononucleotide
Sequence,apparent Kd [1] [nM],apparent Kd [2] [nM],apparent Kd [3] [nM],apparent Kd [4] [nM]
AAGGAAACCACAGGAUAUGGCUAGAAUAUCUAGCCAGAAGGGUGGUCGAAACCAUGUAAAUACAUGAGGAUCACCCAUGUGUCC,345,378,,
UAAGUCUAAUGAGGAUAUCGUAAUGAAACAUUAUGAGAAGGCAUACAAUCAUGAGGACAUGAGGAUCACCCAUGUUGUGACCAU,33.6,16.2,,
GCACGGCGUGUAGGAUAUGCAUAGCAUUGCUAUGCAGAAGGACAUGAGGAUCACCCAUGUAUGUAUUCCAUACAUUUCCCGUGC,,,6.42,7.31
GUGUAGGUAGGAUAUACAUGAGGAUCACCCAUGUGAAUAAGAUAGAAUAAGAUAAAGUGUAGAAGGGCUAGUGU,,,39.6,31.9
GCUCGAUGUGCUGAAAACAUGAGGAUCACCCAUGUAAAUGAUCAGGAUAUUUACGUGCUUUAUGUAGAGAAGGGAUCAUCGAGC,260,78.3,,
AUCUAAGAAUUAAUUGUGACUGACAGAAGGCAAUAGAAUGAGACCGACAUGAGGAUCACCCAUGUUGAGGAUAUGUCUUGCUAC,,,6.53,6.74
AGGAUUGUGCUAGGAUAUCCAGGUUUGCAACAAGGAGAAGGAGCACAUGAGGAUCACCCAUGUUCUCAAAGGCCAUGGCAAUAA,,,23.4,84.2
CUCCUACAUGAGGAUCACCCAUGUCAGGAUAUCUCAGUAGCACCUAAAGGUGCUACCCAGAGAAGGGACGUGCA,,,11.6,15.5
GUUAAACAUGAGGAUCACCCAUGUCAAUGUAGUCGAGGAUAUGGGCAGCUGUGAGGCGUACUAGAAGGCGAAAAGG,270,57.5,,
CCUCCUGCAAAGGAUAUCGCGCGGUGACGCUGUCGAGAAGGUUGUACAUGAGGAUCACCCAUGUGGUAUAAGAU,,,202,472
GCUGGACGAGGAUAUGCAAUCGUGCUUCGGCACGUAAGAUCACAUGAGGAUCACCCAUGUAGAAGGUGUCCAGC,,,17.9,30.2
CGUGUACGAGGAUAUAGAUUAGGCGACAUGAGGAUCACCCAUGUGAUCAAUCUAUUUGGUUUAGAAGGUGUACAUG,,,16.7,17.6
GCCGAAAGUGUGAGGAUAUACCUAUGGAUACAUAGGUAGAAGGCACAUGAGGAUCACCCAUGUCCAAUAACGGC,,,205,647
AAAGAGACAGGAUAUACAUGGGUGAUAAAAAUCAUGUAAAAACAUGAGGAUCACCCAUGUAGAAGGGUCUCAAA,,,26.9,22.8
AAUCGAUGAUCAGGAUAUGUGGAGCCUCUAAGCGAAGAGGCGUACAUGAGGAUCACCCAUGUGACACAGAAGGGAUACAUGCGG,64.2,8.2,,
CCGACGAAAGUCGAACGAUGUAGCAGAAGGACAUGAGGAUCACCCAUGUCAGCUGUAACAGCCAUGUAGGAUAUGCUACAUCGA,,,4.41,5.85
AACCUAUUACAGAAGGCCAGCUACAUGAGGAUCACCCAUGUCGAGUCAUGGAGGAUAUGUAGUAAUUUACUCGCGGAUGAGUAA,23.8,5.35,,
GACUGCCGAGGAUAUACAUGAGGAUCACCCAUGUGCUUCAGCAUUUUUUAAUGCAUGGGUAGAAGGCGGUAGUU,,,35.4,60.7
UUAGCGUAAGUAAGGAUAUGCUGGUCGAAAGACCAGCAGAAGGUACAUGAGGAUCACCCAUGUUGAGUUGUUGC,,,20,24.3
CCAAAAGCUACAGGAUAUCCGACUCGGUUGUCAGGAGAAGGGUGGCAAGACAUGAGGAUCACCCAUGUAGGGUCAUCCUUGAAA,,,9.9,22.1
ACAUGAGGAUCACCCAUGUAUUACAUGGUUAAGUUUAUUAACAGAAGGCGAAAUUACCACUUGGUCGAGGAUAUGUAUUCUAUU,,,40.3,40.7
GUAUCGUGAGGAUAUCUAGACUGACUUAGUACAUGUCAGCUGGAGAAGGCACAUGAGGAUCACCCAUGUGAUUA,,,22.6,73.8
UCUGCCGCCGUGAGGAUAUGCCCAAAUAAAAGCGGGCAGAAGGCACAUGAGGAUCACCCAUGUCCUGCGGUUUU,,,22.1,93.6

# Source: the EternaBench riboswitch data
